# Active and inactive are the calls of the source. No rule for the calls is given here.
# Target: T1, P2X purinoceptor 7 (Homo sapiens) (UniProt Q99572)
# T1 sequence (whole entry): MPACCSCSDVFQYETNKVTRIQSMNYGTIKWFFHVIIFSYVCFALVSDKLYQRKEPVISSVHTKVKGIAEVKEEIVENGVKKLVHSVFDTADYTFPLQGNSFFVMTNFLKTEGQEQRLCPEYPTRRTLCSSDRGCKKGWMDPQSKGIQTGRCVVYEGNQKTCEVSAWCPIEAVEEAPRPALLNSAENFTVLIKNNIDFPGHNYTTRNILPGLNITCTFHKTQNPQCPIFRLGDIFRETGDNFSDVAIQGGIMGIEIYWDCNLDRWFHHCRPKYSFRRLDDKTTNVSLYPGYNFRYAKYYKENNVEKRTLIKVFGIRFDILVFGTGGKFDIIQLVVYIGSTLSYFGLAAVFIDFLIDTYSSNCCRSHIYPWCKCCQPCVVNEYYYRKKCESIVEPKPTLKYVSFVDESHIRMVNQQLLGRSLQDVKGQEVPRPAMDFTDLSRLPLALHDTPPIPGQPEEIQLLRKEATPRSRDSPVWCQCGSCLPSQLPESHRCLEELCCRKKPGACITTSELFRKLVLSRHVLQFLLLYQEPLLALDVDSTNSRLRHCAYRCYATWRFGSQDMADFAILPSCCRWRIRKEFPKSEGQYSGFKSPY
# Assay: Inhibition of human P2X7 expressed in human HEK293 cells assessed as reduction in BzATP-stimulated TO-PRO-3 incorporation at 10 uM preincubated with compound and TO-PRO-3 for 15 mins prior to BzATP addition and measured after 1 hr by Fluo-3AM dye based flow cytometry relative to control
# Format: cell-based
# In short: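 HEK-293 cells overexpressing human P2RX7 loaded with Fluo-3 AM, then incubated with TO-PRO-3 (large pore uptake) and propidium iodide (viability) plus compound (10⁻⁵ M single point) for 15 min before BzATP 100 µM. After 1 h, flow cytometry; percentage of Fluo-3/TO-PRO-3 double-positive cells calculated. Mean of n ≥ 2 with positive control.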
row,Structure (SMILES),inhibition
1,O=C(NCc1ccccc1Cl)[C@@H]1CCC(=O)N1Cc1ccc(Cl)cc1Cl,0%
2,COc1cc(NC(=O)[C@@H]2CCC(=O)N2)cc(OC)c1OC,inactive
3,O=C1CCCC(C(=O)O)N1 (stereo unspecified),0%
4,CN(C)/C=C1\C[C@@H](C(=O)NCc2ccc(Cl)cc2Cl)NC1=O,53%
5,COC(=O)[C@@H]1CCC(=O)N1c1ccccc1,inactive
6,O=C1CC[C@@H](C(=O)NCC2CCCCC2)N1,inactive
7,COc1ccc(CNC(=O)[C@@H]2CCC(=O)N2)c(OC)c1,inactive
8,O=C(NCc1ccc(Cl)cc1Cl)[C@@H]1C/C(=N\O)C(=O)N1c1cccs1,76%
9,COC(=O)[C@@H]1CCC(=O)N1c1cccc2ncccc12,inactive
10,O=C(NCCc1ccccc1)[C@@H]1CCC(=O)N1Cc1ccc([N+](=O)[O-])cc1,0%
11,COC(=O)[C@@H]1CCC(=O)N1c1cccs1,inactive
12,COC(=O)[C@@H]1CCC(=O)N1Cc1ccc(OC)cc1,inactive
13,CN(C)/C=C1\C[C@H]2C(=O)N(CCc3ccccc3)C(N(C)C)N2C1=O (stereo partly specified),0%
14,O=C(NCc1ccc(Cl)cc1Cl)C1CC(=O)N(c2cccs2)C1 (stereo unspecified),92%
15,COc1ccccc1CNC(=O)[C@@H]1C/C(=C\N(C)C)C(=O)N1,0%
16,O=C(NCc1ccco1)[C@@H]1CCC(=O)N1Cc1ccc(Cl)cc1Cl,0%
17,O=C1CC[C@@H](C(=O)Nc2ccc(Cl)cc2Cl)N1,inactive
18,O=C(NCc1ccc(Cl)cc1Cl)[C@@H]1CCC(=O)N1Cc1ccc([N+](=O)[O-])cc1,0%
19,O=C(NCc1ccc(Cl)cc1Cl)[C@@H]1CCC(=O)N1c1cccc2ncccc12,0%
20,O=C1CC[C@@H](C(=O)NCc2cc(C(F)(F)F)ccc2Cl)N1,inactive
21,NC(=O)[C@@H]1CCC(=O)N1,inactive
22,O=C(NCc1ccc(Cl)cc1Cl)[C@@H]1CCC(=O)N1Cc1ccccc1Cl,85%

row,Structure (SMILES),inhibition
1,COC(=O)[C@@H]1CCC(OC)=N1,inactive
2,O=C1N[C@H](C(=O)O)CO1,inactive
3,COC(=O)[C@@H]1CCC(=O)N1c1ccoc1,inactive
4,CCCCCCNC(=O)[C@@H]1CCC(=O)N1,inactive
5,O=C1CC[C@@H](C(=O)NCc2ccncc2)N1,inactive
6,COC(=O)[C@@H]1CCC(=O)N1c1cccc(C(F)(F)F)c1,inactive
7,C[C@H](NC(=O)[C@@H]1CCC(=O)N1)c1ccccc1,inactive
8,COC(=O)[C@@H]1CCC(=O)N1[Si](C)(C)C,inactive
9,O=C1CC[C@@H](C(=O)NCc2cccc(C(F)(F)F)c2Cl)N1,inactive
10,COC(=O)[C@@H]1CCC(=O)N1,inactive
11,CN(C)C1N(Cc2ccc(Cl)cc2Cl)C(=O)[C@@H]2CC(=O)C(=O)N12 (stereo partly specified),0%
12,COC(=O)C1C/C(=C\N(C)C)C(=O)N1C(=O)OC (stereo unspecified),inactive
13,COc1ccc(NC(=O)[C@@H]2CCC(=O)N2)c(OC)c1,inactive
14,Cc1ccc(NC(=O)[C@@H]2CCC(=O)N2)cc1,inactive
15,O=C1CC[C@@H](C(=O)NCc2ccccc2Cl)N1,inactive
16,COC(=O)[C@@H]1CCC(=O)N1Cc1ccccc1,inactive
17,COC(=O)[C@@H]1CCC(=O)N1c1ccc(OC)cc1,inactive
18,CN(C)/C=C1\CC[C@@H](C(=O)NCc2ccc(Cl)cc2Cl)NC1=O,6%
19,COC(=O)[C@@H]1CCC(=O)N1c1ccc(C#N)cc1,inactive
20,COc1ccc(NC(=O)[C@@H]2CCC(=O)N2)cc1,inactive
21,COC(=O)[C@@H]1COC(=O)N1,inactive
22,COC(=O)[C@@H]1CCC(=O)N1c1ccc(Cl)cc1,inactive

row,Structure (SMILES),inhibition
1,COC(=O)[C@@H]1CCC(=O)N1C,inactive
2,C[C@@H](NC(=O)[C@@H]1C/C(=C\N(C)C)C(=O)N1)c1ccccc1,0%
3,COC(=O)[C@@H]1CCC(=O)N1c1ccccc1Cl,inactive
4,O=C1CC[C@@H](C(=O)Nc2ccncc2)N1,inactive
5,O=C1CC[C@@H](C(=O)NCCc2ccccc2)N1,inactive
6,O=C(NCCc1ccccc1)[C@@H]1CCC(=O)N1Cc1ccccc1,0%
7,O=C1CC[C@@H](C(=O)NCCc2ccc(Cl)cc2Cl)N1,inactive
8,COC(=O)[C@@H]1CCC(=O)N1Cc1ccc(Cl)cc1Cl,inactive
9,COC(=O)C1CNC(=O)C1 (stereo unspecified),inactive
10,O=C(NCc1ccc(Cl)cc1Cl)[C@@H]1CCC(=O)N1c1ccccc1Cl,0%
11,O=C1CC[C@@H](C(=O)NC2CCCCC2)N1,inactive
12,Cc1ccc(CN2C(=O)CC[C@H]2C(=O)NCCc2ccccc2)cc1,0%
13,COC(=O)[C@@H]1CCC(=O)N1Cc1ccc(Br)cc1,inactive
14,O=C1CC[C@@H](C(=O)NCc2ccc(Cl)cc2Cl)N1,inactive
15,COC(=O)[C@@H]1CCC(=O)N1C(c1ccc(Cl)cc1)c1ccc(Cl)cc1,inactive
16,COC(=O)[C@@H]1CCC(=O)N1c1ccc(Cl)cc1Cl,inactive
17,COc1ccc(NC(=O)[C@@H]2CCC(=O)N2)cc1F,inactive
18,C[C@H](NC(=O)[C@@H]1CCC(=O)N1c1cccs1)c1ccc(Cl)cc1Cl,0%
19,COC(=O)[C@@H]1CCC(=O)N1Cc1ccc(C)cc1,inactive
20,O=C(Nc1ccc(Cl)cc1Cl)[C@@H]1CCC(=O)N1c1ccccc1,0%
21,O=C(NCc1ccccc1)[C@@H]1CCC(=O)N1Cc1ccccc1,0%
22,COC(=O)[C@@H]1CCC(=O)N1c1cc(Cl)cc(Cl)c1,inactive

row,Structure (SMILES),inhibition
1,CN(C)/C=C1\C[C@H]2C(=O)N(Cc3ccccc3)C(N(C)C)N2C1=O (stereo partly specified),0%
2,O=C1CC[C@@H](C(=O)Nc2ccccc2)N1,inactive
3,O=C(NCc1ccc(Cl)cc1Cl)[C@@H]1CCC(=O)N1Cc1ccc(Cl)cc1Cl,0%
4,C[C@@H](NC(=O)[C@@H]1CCC(=O)N1)c1ccccc1,inactive
5,COc1ccccc1CNC(=O)[C@@H]1CCC(=O)N1,inactive
6,O=C1CC[C@@H](C(=O)NC2CC3CCC2C3)N1 (stereo partly specified),inactive
7,COC(=O)[C@@H]1CCC(=O)N1C(c1ccccc1)c1ccccc1,inactive
8,C[C@H](NC(=O)[C@@H]1C/C(=C\N(C)C)C(=O)N1)c1ccccc1,0%
9,COC(=O)[C@@H]1CCC(=O)N1Cc1ccc([N+](=O)[O-])cc1,inactive
10,COc1cc(N2C(=O)[C@@H]3C/C(=C\N(C)C)C(=O)N3C2N(C)C)cc(OC)c1OC (stereo partly specified),0%
11,C[C@@H](c1ccccc1)N1C(=O)[C@@H]2C/C(=C\N(C)C)C(=O)N2C1N(C)C (stereo partly specified),0%
12,COc1ccc(CNC(=O)[C@@H]2CCC(=O)N2)cc1,inactive
13,O=C(NCc1ccc(Cl)cc1Cl)[C@@H]1CCC(=O)N1c1cc(Cl)cc(Cl)c1,0%
14,O=C(NCc1ccc(Cl)cc1Cl)[C@@H]1CCC(=O)N1c1cccc(C(F)(F)F)c1,0%
15,O=C(NCc1ccc(Cl)cc1Cl)[C@@H]1CCC(=O)N1c1ccncc1,0%
16,COC(=O)[C@@H]1CCC(=O)N1Cc1ccc(Cl)cc1,inactive
17,COC(=O)[C@@H]1CCC(=O)N1Cc1ccccc1Cl,inactive
18,CN(C)C(=O)[C@@H]1CCC(=O)N1c1ccccc1,0%
19,COC(=O)[C@@H]1CCC(=O)N1c1ccncc1,inactive
20,O=C1CC[C@@H](C(=O)NCc2ccccc2)N1,inactive

# From ChEMBL document CHEMBL4627246, “Pyroglutamide-Based P2X7 Receptor Antagonists Targeting Inflammatory Bowel Disease” (J Med Chem, 2020)
